Calls of active or inactive are those of the source. The calls are words filed in the database; no cut-off is given here.
Assays:
[1] = Cytotoxicity against human NCI60 cells assessed as cell growth at 10 uM relative to vehicle-treated control; assay type: functional; settings: read-out: Activity
In short: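 NCI-60 one-dose screen: roughly 60 human cancer cell lines exposed to 10^-5 M (10 μM) compound. Value is growth percent of treated cells relative to vehicle-treated control, averaged across the panel.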

[2] = biological target: T1, DNA topoisomerase 1 (Homo sapiens) (UniProt P11387); assay: Inhibition of recombinant topoisomerase-1 (unknown origin) assessed as inhibition of 3'-[32P]-labeled DNA cleavage at 0.1 to 100 uM after 20 mins by PAGE analysis relative to control
T1 sequence (whole entry): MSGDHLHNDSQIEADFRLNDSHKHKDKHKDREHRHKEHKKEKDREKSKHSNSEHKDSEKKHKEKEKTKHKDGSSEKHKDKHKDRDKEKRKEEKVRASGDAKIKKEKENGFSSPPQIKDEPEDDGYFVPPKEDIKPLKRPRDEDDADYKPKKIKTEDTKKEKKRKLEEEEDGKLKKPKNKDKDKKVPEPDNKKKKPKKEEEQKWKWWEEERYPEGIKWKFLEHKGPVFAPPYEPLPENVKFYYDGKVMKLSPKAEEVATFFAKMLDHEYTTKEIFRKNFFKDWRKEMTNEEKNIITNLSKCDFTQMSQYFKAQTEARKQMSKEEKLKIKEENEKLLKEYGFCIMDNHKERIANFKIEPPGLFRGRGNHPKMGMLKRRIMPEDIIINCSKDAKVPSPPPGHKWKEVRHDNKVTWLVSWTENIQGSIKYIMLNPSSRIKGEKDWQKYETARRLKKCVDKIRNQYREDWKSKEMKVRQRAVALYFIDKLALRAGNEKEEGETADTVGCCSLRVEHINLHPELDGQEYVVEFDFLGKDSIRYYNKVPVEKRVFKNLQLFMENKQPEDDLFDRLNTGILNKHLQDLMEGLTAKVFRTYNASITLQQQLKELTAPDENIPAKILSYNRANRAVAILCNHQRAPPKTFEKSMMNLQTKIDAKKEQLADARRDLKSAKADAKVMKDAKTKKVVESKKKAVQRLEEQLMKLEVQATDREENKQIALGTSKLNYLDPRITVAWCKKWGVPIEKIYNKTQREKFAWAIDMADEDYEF

HOP-62 = assay: Growth inhibition of human HOP62 cells; assay type: functional
In short: (§1)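 NCI-60 five-dose testing, 10^-8 to 10^-4 M, given only to compounds with significant growth inhibition in the 10 μM one-dose screen. Five-dose assay may be repeated.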

OVCAR-3 = assay: Growth inhibition of human OVCAR3 cells; assay type: functional; in short: as §1
MCF7 = assay: Growth inhibition of human MCF7 cells; assay type: functional; in short: as §1
DU-145 = assay: Growth inhibition of human DU145 cells; assay type: functional; in short: as §1
SN12C = assay: Growth inhibition of human SN12C cells; assay type: functional; in short: as §1
HCT-116 = assay: Growth inhibition of human HCT116 cells; assay type: functional; in short: as §1
[3] = Growth inhibition of human SF539 cells; assay type: functional; settings: SF-539; in short: as §1
[4] = biological target: Tyrosyl-DNA phosphodiesterase 1 (Homo sapiens, UniProt Q9NUW8); assay: Inhibition of recombinant TDP1 (unknown origin) using N14Y as substrate after 15 mins by PAGE analysis
Chain of Tyrosyl-DNA phosphodiesterase 1 (Q9NUW8 whole entry): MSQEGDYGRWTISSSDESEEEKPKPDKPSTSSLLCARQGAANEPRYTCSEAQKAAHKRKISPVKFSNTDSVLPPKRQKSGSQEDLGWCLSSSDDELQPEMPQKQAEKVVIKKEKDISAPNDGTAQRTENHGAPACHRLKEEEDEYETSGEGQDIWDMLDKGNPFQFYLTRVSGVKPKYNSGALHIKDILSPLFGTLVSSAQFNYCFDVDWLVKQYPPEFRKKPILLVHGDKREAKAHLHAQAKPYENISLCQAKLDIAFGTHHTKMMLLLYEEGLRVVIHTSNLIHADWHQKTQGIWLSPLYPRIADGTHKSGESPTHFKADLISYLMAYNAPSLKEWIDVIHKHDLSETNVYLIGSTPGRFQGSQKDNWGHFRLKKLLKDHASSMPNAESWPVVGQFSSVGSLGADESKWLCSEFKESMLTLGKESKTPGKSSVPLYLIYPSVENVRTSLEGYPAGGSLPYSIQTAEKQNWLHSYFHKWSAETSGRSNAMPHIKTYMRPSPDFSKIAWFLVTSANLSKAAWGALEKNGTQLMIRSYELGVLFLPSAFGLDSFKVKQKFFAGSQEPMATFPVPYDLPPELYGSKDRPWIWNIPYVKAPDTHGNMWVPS
In short: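 Substrate is a 5'-[32P]-labelled single-stranded oligonucleotide with a 3'-phosphotyrosine (N14Y). It is incubated with 5 pM recombinant TDP1 ± test compound for 15 min at room temperature. Read-out is a gel.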

UACC-62 = assay: Growth inhibition of human UACC62 cells; assay type: functional; in short: as §1

SMILES | inhibition [2] | GI50 (OVCAR-3) | GI50 (MCF7) | GI50 (DU-145) | GI50 (HCT-116) | IC50 [4] | growth at 10 µM [1] | GI50 (HOP-62) | GI50 (SN12C) | GI50 [3] | GI50 (UACC-62)
COc1cc2c3c(n(C[C@H](O)[C@@H](O)[C@@H](O)[C@H](O)CO)c(=O)c2cc1OC)-c1cc2c(cc1C3=O)OCO2 | 50% |  |  |  |  |  | 82.3% |  |  |  | 
O=C1c2ccccc2-c2c1c1ccc([N+](=O)[O-])cc1c(=O)n2C[C@H](O)[C@@H](O)[C@H](O)CO | Active | 407 nM | 96 nM | 457 nM | 141 nM |  | -14.6% | 363 nM | 295 nM | 214 nM | 
O=C1c2ccccc2-c2c1c1ccc([N+](=O)[O-])cc1c(=O)n2CC(O)CO (racemic) | 75% | 479 nM | 60 nM | 363 nM | 138 nM | > 111000 nM | -17.5% | 324 nM | 355 nM | 339 nM | 
O=C1c2ccccc2-c2c1c1ccc([N+](=O)[O-])cc1c(=O)n2C[C@H](O)[C@@H](O)[C@@H](O)[C@H](O)CO | Active | 6030 nM | 2950 nM | 9550 nM |  | > 111000 nM | 51.5% | 5130 nM | 4270 nM | 2570 nM | 
O=C1c2ccccc2-c2c1c1ccc([N+](=O)[O-])cc1c(=O)n2C[C@H](O)[C@H](O)[C@H](O)CO | Active | 525 nM | 145 nM | 550 nM | 219 nM | > 111000 nM | -27.5% | 407 nM | 380 nM | 234 nM | 
COc1cc2c3c(n(C[C@H](O)[C@@H](O)[C@H](O)[C@H](O)CO)c(=O)c2cc1OC)-c1cc2c(cc1C3=O)OCO2 | 75% |  |  |  |  | > 111000 nM | 87.5% |  |  |  | 
O=C1c2ccccc2-c2c1c1ccc([N+](=O)[O-])cc1c(=O)n2C[C@@H]1O[C@H](CO)[C@@H](O)[C@H](O)[C@H]1O | 50% |  |  |  |  |  | 77.4% |  |  |  | 
O=C1c2ccccc2-c2c1c1ccc([N+](=O)[O-])cc1c(=O)n2C[C@@H](O)[C@@H](O)[C@H](O)[C@H](O)CO | Active | 5250 nM | 724 nM | > 100000 nM |  |  | 73.2% | > 100000 nM |  | 3390 nM | 3470 nM
O=C1c2ccccc2-c2c1c1ccc([N+](=O)[O-])cc1c(=O)n2C[C@@H](O)CO | 75% | 398 nM | 56 nM | 427 nM | 138 nM | > 111000 nM | -27% | 347 nM | 380 nM | 309 nM | 
COc1cc2c3c(n(C[C@@H]4O[C@H](CO)[C@@H](O)[C@H](O)[C@H]4O)c(=O)c2cc1OC)-c1cc2c(cc1C3=O)OCO2 | 50% |  |  |  |  |  | 97.7% |  |  |  | 
O=C1c2ccccc2-c2c1c1ccc([N+](=O)[O-])cc1c(=O)n2C[C@@H](O)[C@@H](O)[C@H](O)CO | Active | 2140 nM | 501 nM | 3470 nM | 1200 nM |  | -16.1% |  | 2690 nM | 1740 nM | 1100 nM
O=C1c2ccccc2-c2c1c1ccc([N+](=O)[O-])cc1c(=O)n2C[C@@H](O)[C@H](O)[C@H](O)CO | Active | 1700 nM | 912 nM | 3160 nM | 1350 nM |  | -9.21% | 1910 nM |  | 1450 nM | 

The next lines start with results.

inhibition [2] | GI50 (OVCAR-3) | GI50 (MCF7) | GI50 (DU-145) | GI50 (HCT-116) | IC50 [4] | SMILES | growth at 10 µM [1] | GI50 (HOP-62) | GI50 (SN12C) | GI50 [3] | GI50 (UACC-62)
Active |  | 29 nM | 40 nM | 36 nM | > 111000 nM | COc1cc2c3c(n(C[C@@H](O)CO)c(=O)c2cc1OC)-c1cc2c(cc1C3=O)OCO2 | 31.6% | 36 nM | 37 nM | 32 nM | 
75% | 22 nM | 59 nM | 479 nM | 148 nM |  | COc1cc2c3c(n(C[C@H](O)[C@H](O)[C@H](O)CO)c(=O)c2cc1OC)-c1cc2c(cc1C3=O)OCO2 | 46.9% | 251 nM | 229 nM | 28 nM | 62 nM
Active | 96 nM | 34 nM | 138 nM | 59 nM | > 111000 nM | COc1cc2c3c(n(C[C@H](O)[C@@H](O)[C@H](O)CO)c(=O)c2cc1OC)-c1cc2c(cc1C3=O)OCO2 | 5.32% | 27 nM | 85 nM | 21 nM | 52 nM
Active |  |  |  |  | > 111000 nM | COc1cc2c3c(n(C[C@@H](O)[C@@H](O)[C@H](O)[C@H](O)CO)c(=O)c2cc1OC)-c1cc2c(cc1C3=O)OCO2 | 79.5% |  |  |  | 
Active | 48 nM | 10 nM | 34 nM | 21 nM | > 111000 nM | COc1cc2c3c(n(C[C@H](O)CO)c(=O)c2cc1OC)-c1cc2c(cc1C3=O)OCO2 | 7.1% | 28 nM | 30 nM | 25 nM | 17 nM
Active | 52 nM | 21 nM | 36 nM | 26 nM | > 111000 nM | COc1cc2c3c(n(CC(O)CO)c(=O)c2cc1OC)-c1cc2c(cc1C3=O)OCO2 (racemic) | 27.1% | 31 nM | 35 nM | 23 nM | 
Active | 794 nM | 79 nM | 2510 nM | 891 nM | > 111000 nM | COc1cc2c3c(n(C[C@@H](O)[C@@H](O)[C@H](O)CO)c(=O)c2cc1OC)-c1cc2c(cc1C3=O)OCO2 | 34.7% | 676 nM | 457 nM | 214 nM | 195 nM
75% | 50100 nM | 148 nM | 50100 nM | 355 nM | > 111000 nM | COc1cc2c3c(n(C[C@@H](O)[C@H](O)[C@H](O)CO)c(=O)c2cc1OC)-c1cc2c(cc1C3=O)OCO2 | 52.8% | 50100 nM | 234 nM | 174 nM | 155 nM

Source: ChEMBL document CHEMBL3124742, “Synthesis and biological evaluation of new carbohydrate-substituted indenoisoquinoline topoisomerase I inhibitors and improved syntheses of the experimental anticancer agents indotecan (LMP400) and indimitecan (LMP776)” (J Med Chem, 2014)
